In brackets after ≈: the same amount, converted by molar mass.
Legend:
[1] = Selectivity index, ratio of GI50 for human HeLa cells to MIC for active stage of Mycobacterium tuberculosis H37Ra ATCC 25177 infected in human THP1 cells; assay type: toxicity, cell-based; conditions: read-out: Selectivity Index
How it was run: (§1)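 Selectivity index is the cytotoxic GI50 against the named human cell line divided by the antimycobacterial value. Activity counted as specific when SI >10.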

[2] = Selectivity index, ratio of GI50 for human PANC1 cells to MIC for dormant stage of Mycobacterium tuberculosis H37Ra ATCC 25177 infected in human THP1 cells; assay type: toxicity, cell-based; conditions: PANC-1 cells, read-out: Selectivity Index; how it was run: as §1
[3] = Selectivity index, ratio of GI50 for human PANC1 cells to MIC for active stage of Mycobacterium tuberculosis H37Ra ATCC 25177 infected in human THP1 cells; assay type: toxicity, cell-based; conditions: PANC-1 cells, read-out: Selectivity Index; how it was run: as §1
[4] = Selectivity index, ratio of GI50 for human A549 cells to MIC for dormant stage of Mycobacterium tuberculosis H37Ra ATCC 25177 infected in human THP1 cells; assay type: toxicity, cell-based; conditions: read-out: Selectivity Index; how it was run: as §1
[5] = test system: Mycobacterium tuberculosis; experiment: Antitubercular activity against dormant stage of Mycobacterium tuberculosis H37Ra ATCC 25177 after 12 days by XTT reduction menadione assay; assay type: functional; conditions: H37Ra ATCC 25177, 288 h
How it was run: (§2)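 M. tuberculosis H37Ra (ATCC 25177), grown to log phase (OD 1.0) in M. pheli medium from -70°C stock, subcultured once before inoculation. Incubation 8 days (active) or 12 days (dormant). XRMA read-out as absorbance at 470 nm.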

[6] = Selectivity index, ratio of GI50 for human HeLa cells to MIC for dormant stage of Mycobacterium tuberculosis H37Ra ATCC 25177; assay type: toxicity, cell-based; conditions: read-out: Selectivity Index; how it was run: as §1
[7] = Selectivity index, ratio of GI50 for human PANC1 cells to MIC for active stage of Mycobacterium tuberculosis H37Ra ATCC 25177; assay type: toxicity; conditions: PANC-1 cells, read-out: Selectivity Index; how it was run: as §1
[8] = test system: Mycobacterium tuberculosis; experiment: Antitubercular activity against active stage of Mycobacterium tuberculosis H37Ra ATCC 25177 infected in human THP1 cells after 8 days by nitrate reductase assay; assay type: functional; conditions: H37Ra ATCC 25177, 192 h
How it was run: (§3)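 Ex vivo test of H37Ra in THP-1 cells by nitrate reductase assay, absorbance read at 540 nm. Active stage incubated 8 days and dormant stage 12 days. H37Ra (ATCC 25177) grown in M. pheli medium to OD 1.0 and subcultured once from -70°C stock.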

[9] = Cytotoxicity against human HeLa cells assessed as growth inhibition by MTT assay; assay type: cell-based
How it was run: (§4)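 MTT assay in duplicate on THP-1 leukaemia, A549 lung adenocarcinoma, PANC-1 pancreatic adenocarcinoma and HeLa cervical carcinoma cells, all obtained from ECCC.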

[10] = Cytotoxicity against human THP1 cells assessed as growth inhibition by MTT assay; assay type: cell-based; conditions: THP-1 cells; how it was run: as §4
[11] = Selectivity index, ratio of GI50 for human A549 cells to MIC for dormant stage of Mycobacterium tuberculosis H37Ra ATCC 25177; assay type: toxicity; conditions: read-out: Selectivity Index; how it was run: as §1
[12] = Cytotoxicity against human PANC1 cells assessed as growth inhibition by MTT assay; assay type: cell-based; conditions: PANC-1 cells; how it was run: as §4
[13] = Selectivity index, ratio of GI50 for human PANC1 cells to MIC for dormant stage of Mycobacterium tuberculosis H37Ra ATCC 25177; assay type: toxicity; conditions: PANC-1 cells, read-out: Selectivity Index; how it was run: as §1
[14] = Selectivity index, ratio of GI50 for human A549 cells to MIC for active stage of Mycobacterium tuberculosis H37Ra ATCC 25177; assay type: toxicity; conditions: read-out: Selectivity Index; how it was run: as §1
[15] = test system: Mycobacterium tuberculosis; experiment: Antitubercular activity against dormant stage of Mycobacterium tuberculosis H37Ra ATCC 25177 infected in human THP1 cells after 12 days by nitrate reductase assay; assay type: functional; conditions: H37Ra ATCC 25177, 288 h; how it was run: as §3
[16] = test system: Mycobacterium tuberculosis; experiment: Antitubercular activity against active stage of Mycobacterium tuberculosis H37Ra ATCC 25177 after 8 days by XTT reduction menadione assay; assay type: functional; conditions: H37Ra ATCC 25177, 192 h; how it was run: as §2
[17] = Selectivity index, ratio of GI50 for human HeLa cells to MIC for dormant stage of Mycobacterium tuberculosis H37Ra ATCC 25177 infected in human THP1 cells; assay type: toxicity, cell-based; conditions: read-out: Selectivity Index; how it was run: as §1
[18] = Cytotoxicity against human A549 cells assessed as growth inhibition by MTT assay; assay type: cell-based; how it was run: as §4
[19] = Selectivity index, ratio of GI50 for human A549 cells to MIC for active stage of Mycobacterium tuberculosis H37Ra ATCC 25177 infected in human THP1 cells; assay type: toxicity, cell-based; conditions: read-out: Selectivity Index; how it was run: as §1
[20] = Selectivity index, ratio of GI50 for human HeLa cells to MIC for active stage of Mycobacterium tuberculosis H37Ra ATCC 25177; assay type: toxicity, cell-based; conditions: read-out: Selectivity Index; how it was run: as §1

SMILES	selectivity ratio [1]	selectivity ratio [2]	selectivity ratio [3]	selectivity ratio [4]	MIC [5] [µg/mL]	selectivity ratio [6]	selectivity ratio [7]	MIC [8] [µg/mL]	GI50 [9] [µg/mL]	GI50 [10] [µg/mL]	selectivity ratio [11]	GI50 [12] [µg/mL]	selectivity ratio [13]	selectivity ratio [14]	MIC [15] [µg/mL]	MIC [16] [µg/mL]	selectivity ratio [17]	GI50 [18] [µg/mL]	selectivity ratio [19]	selectivity ratio [20]
COc1cc(-c2nc(SCCCn3cnc4sc5c(c4c3=O)CCCC5)n(CCCn3cnc4sc5c(c4c3=O)CCCC5)c(=O)c2C#N)cc(OC)c1OC	3	> 3	> 3	3	> 30	3	> 3	> 30	89.6 (≈ 110 µM)	81.4 (≈ 100 µM)	< 3	> 100	> 3	3	> 30	> 30	< 3	83.1 (≈ 102 µM)	< 3	3
COc1cc(-c2nc(SCCCn3cnc4sc5c(c4c3=O)CCCC5)n(CCC(F)(F)C(F)(F)C(F)(F)C(F)(F)C(F)(F)C(F)(F)F)c(=O)c2C#N)cc(OC)c1OC	> 3	> 11	> 3	> 11	11.7 (≈ 12.8 µM)	> 8	> 3	> 30	> 100	> 100	> 8	> 100	> 8	> 3	8.8 (≈ 9.65 µM)	> 30	> 11	> 100	> 3	> 3
COc1cc(-c2nc(SCCCn3cnc4sc5c(c4c3=O)CCCC5)n(Cc3c(F)c(F)c(F)c(F)c3F)c(=O)c2C#N)cc(OC)c1OC	> 3	> 4	> 3	> 4	28.3 (≈ 37.9 µM)	> 4	> 3	> 30	> 100	> 100	> 4	> 100	> 4	> 3	26.5 (≈ 35.5 µM)	> 30	> 4	> 100	> 3	> 3
N#Cc1c(-c2ccc(O)cc2)[nH]c(=S)[nH]c1=O	3	< 3	3	3	> 30	3	3	> 30	90.8 (≈ 370 µM)	93 (≈ 379 µM)	< 3	89.1 (≈ 363 µM)	< 3	3	> 30	> 30	< 3	87.4 (≈ 356 µM)	< 3	3
COc1cc(-c2nc(SCCCn3cnc4sc5c(c4c3=O)CCCC5)n(Cc3ccccc3)c(=O)c2C#N)cc(OC)c1OC	2	2	2	> 3	> 30	2	2	> 30	72.1 (≈ 110 µM)	> 100	> 3	51.9 (≈ 79.1 µM)	2	> 3	> 30	> 30	2	> 100	> 3	2

— ChEMBL document CHEMBL3992538, “Hybrids of thienopyrimidinones and thiouracils as anti-tubercular agents: SAR and docking studies” (Eur J Med Chem, 2017)
